Activity calls are given as the source filed them. No cut-off for these calls is given here.
Tests used:
[1] = target: Dual specificity mitogen-activated protein kinase kinase 2 (Homo sapiens) (UniProt P36507); test: Inhibition of human MKK2 assessed as remaining activity at 10 uM in presence of ATP by radiometric kinase assay relative to control
[2] = target: Mitogen-activated protein kinase 3 (Homo sapiens) (UniProt P27361); test: Inhibition of human ERK1 assessed as remaining activity at 10 uM in presence of ATP by radiometric kinase assay relative to control
[3] = target: Ribosomal protein S6 kinase beta-1 (Homo sapiens) (UniProt P23443); test: Inhibition of human S6K1 assessed as remaining activity at 10 uM in presence of ATP by radiometric kinase assay relative to control
[4] = target: Protein kinase C alpha type (Homo sapiens) (UniProt P17252); test: Inhibition of human PKCa assessed as remaining activity at 10 uM in presence of ATP by radiometric kinase assay relative to control
[5] = target: MAP kinase-interacting serine/threonine-protein kinase 2 (Homo sapiens) (UniProt Q9HBH9); test: Inhibition of human MNK2 assessed as remaining activity at 10 uM in presence of ATP by radiometric kinase assay relative to control
[6] = target: MAP kinase-activated protein kinase 3 (Homo sapiens) (UniProt Q16644); test: Inhibition of human MAPKAP-K3 assessed as remaining activity at 10 uM in presence of ATP by radiometric kinase assay relative to control
[7] = target: Dual specificity tyrosine-phosphorylation-regulated kinase 1A (Homo sapiens) (UniProt Q13627); test: Inhibition of human DYRK1A assessed as remaining activity at 10 uM in presence of ATP by radiometric kinase assay relative to control
[8] = target: Serine/threonine-protein kinase TBK1 (Homo sapiens) (UniProt Q9UHD2); test: Inhibition of human TBK1 assessed as remaining activity at 10 uM in presence of ATP by radiometric kinase assay relative to control
[9] = target: Serine/threonine-protein kinase pim-1 (Homo sapiens) (UniProt P11309); test: Inhibition of human PIM1 assessed as remaining activity at 10 uM in presence of ATP by radiometric kinase assay relative to control
[10] = target: Serine/threonine-protein kinase pim-3 (Homo sapiens) (UniProt Q86V86); test: Inhibition of human PIM3 assessed as remaining activity at 10 uM in presence of ATP by radiometric kinase assay relative to control
[11] = target: Homeodomain-interacting protein kinase 2 (Homo sapiens) (UniProt Q9H2X6); test: Inhibition of human HIPK2 assessed as remaining activity at 10 uM in presence of ATP by radiometric kinase assay relative to control
[12] = target: Dual specificity testis-specific protein kinase 1 (Homo sapiens) (UniProt Q15569); test: Inhibition of human TESK1 assessed as remaining activity at 10 uM in presence of ATP by radiometric kinase assay relative to control
[13] = target: Serine/threonine-protein kinase TAO1 (Homo sapiens) (UniProt Q7L7X3); test: Inhibition of human TAO1 assessed as remaining activity at 10 uM in presence of ATP by radiometric kinase assay relative to control
[14] = target: Mitogen-activated protein kinase kinase kinase 5 (Homo sapiens) (UniProt Q99683); test: Inhibition of human ASK1 assessed as remaining activity at 10 uM in presence of ATP by radiometric kinase assay relative to control
[15] = target: Casein kinase I (Homo sapiens) (UniProt Q9HCP0+P78368+P48730+P49674+P48729); test: Inhibition of human CK1 assessed as remaining activity at 10 uM in presence of ATP by radiometric kinase assay relative to control; assay type: protein assay
[16] = target: Tyrosine-protein kinase BTK (Homo sapiens) (UniProt Q06187); test: Inhibition of human BTK assessed as remaining activity at 10 uM in presence of ATP by radiometric kinase assay relative to control
[17] = target: Tyrosine-protein kinase ZAP-70 (Homo sapiens) (UniProt P43403); test: Inhibition of human ZAP70 assessed as remaining activity at 10 uM in presence of ATP by radiometric kinase assay relative to control
[18] = target: Protein-tyrosine kinase 6 (Homo sapiens) (UniProt Q13882); test: Inhibition of human BRK assessed as remaining activity at 10 uM in presence of ATP by radiometric kinase assay relative to control
[19] = target: Ephrin type-B receptor 4 (Homo sapiens) (UniProt P54760); test: Inhibition of human EPH-B4 assessed as remaining activity at 10 uM in presence of ATP by radiometric kinase assay relative to control
[20] = tested on: SW-620; test: Induction of apoptosis in human SW620 cells assessed as increased in cleaved PARP in presence of gemcitabine by Western blotting analysis; assay type: functional, cell-based
[21] = Half life in BALB/C mouse spleen at 10 mg/kg, po by LC/MS-MS analysis; assay type: ADME, organism-based
How it was run: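 Female BALB/c mice received a single bolus of 10mg/kg, either i.v. or p.o. The oral vehicle was DPTW (10% DMSO, 20% PEG400, 5% Tween 80, 65% water). Plasma and spleen homogenates were extracted with methanol containing internal standards. Drug levels were measured by LC/MS-MS, and pharmacokinetic parameters were calculated from the concentration-time profiles.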

[22] = tested on: Mus musculus; test: In vivo inhibition of CHK1 in CRTac:Ncr-Fox1 mouse xenografted with human HT-29 cells assessed as reduction of phosphorylation of CHK1 on S296 at 50 mg/kg, po administered for 24 hrs by Western blotting analysis; assay type: functional, organism-based
How it was run: (§1)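 HT29 s.c. xenografts in female athymic nude mice. Single gemcitabine dose 100mg/kg i.v. on day 0, then one inhibitor dose 50 or 100mg/kg p.o. (DPTW vehicle) 24h later. Tumors taken 24h after the last dose, western blotted, and signals quantified by normalizing to GAPDH.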

[23] = tested on: Mus musculus; test: In vivo inhibition of CHK1 in CRTac:Ncr-Fox1 mouse xenografted with human HT-29 cells assessed as reduction of phosphorylation of CHK1 on S317 at 50 to 100 mg/kg, po administered for 24 hrs by Western blotting analysis; assay type: functional, organism-based; conditions: dose 50-100 mg/kg; how it was run: as §1
[24] = tested on: Mus musculus; test: In vivo inhibition of CHK1 in CRTac:Ncr-Fox1 athymic mouse xenografted with human Calu-6 cells assessed as inhibition of CHK1 phosphorylation on S296 at 150 mg/kg, po in presence of gemcitabine and carboplatin by Western blotting analysis; assay type: functional, organism-based
How it was run: (§2)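 Female CRTac:Ncr-Fox1(nu) athymic mice carried s.c. Calu6 xenografts. Tumors were taken 6h after the last inhibitor dose, lysed in CHAPS buffer, and immunoblotted with GAPDH as loading control.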

[25] = tested on: Mus musculus; test: In vivo inhibition of total CHK1 in CRTac:Ncr-Fox1 athymic mouse xenografted with human Calu-6 cells at 150 mg/kg, po in presence of gemcitabine and carboplatin by Western blotting analysis; assay type: functional, organism-based; how it was run: as §2
[26] = target: Cyclin-dependent kinase 1 (Homo sapiens) (UniProt P06493); test: Inhibition of human CDK1 by DELFIA assay

Chain of Tyrosine-protein kinase BTK (Homo sapiens) (Q06187 whole entry): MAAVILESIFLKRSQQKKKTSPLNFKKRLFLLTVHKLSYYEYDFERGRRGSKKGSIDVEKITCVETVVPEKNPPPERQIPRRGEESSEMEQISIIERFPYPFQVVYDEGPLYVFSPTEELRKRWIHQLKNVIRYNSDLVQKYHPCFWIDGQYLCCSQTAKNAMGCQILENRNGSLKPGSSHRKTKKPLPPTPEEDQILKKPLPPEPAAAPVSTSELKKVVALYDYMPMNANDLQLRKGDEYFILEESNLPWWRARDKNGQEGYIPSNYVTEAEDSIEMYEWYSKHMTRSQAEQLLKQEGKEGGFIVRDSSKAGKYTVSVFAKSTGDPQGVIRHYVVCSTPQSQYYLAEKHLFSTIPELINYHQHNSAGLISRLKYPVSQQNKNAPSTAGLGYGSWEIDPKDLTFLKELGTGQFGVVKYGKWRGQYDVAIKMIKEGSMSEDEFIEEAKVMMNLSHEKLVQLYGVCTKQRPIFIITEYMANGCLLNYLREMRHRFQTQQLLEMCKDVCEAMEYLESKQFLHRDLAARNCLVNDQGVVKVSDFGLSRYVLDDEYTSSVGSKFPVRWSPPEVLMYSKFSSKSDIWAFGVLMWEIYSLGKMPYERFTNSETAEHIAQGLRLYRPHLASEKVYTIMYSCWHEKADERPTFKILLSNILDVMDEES
Chain of Mitogen-activated protein kinase 3 (Homo sapiens) (P27361 whole entry): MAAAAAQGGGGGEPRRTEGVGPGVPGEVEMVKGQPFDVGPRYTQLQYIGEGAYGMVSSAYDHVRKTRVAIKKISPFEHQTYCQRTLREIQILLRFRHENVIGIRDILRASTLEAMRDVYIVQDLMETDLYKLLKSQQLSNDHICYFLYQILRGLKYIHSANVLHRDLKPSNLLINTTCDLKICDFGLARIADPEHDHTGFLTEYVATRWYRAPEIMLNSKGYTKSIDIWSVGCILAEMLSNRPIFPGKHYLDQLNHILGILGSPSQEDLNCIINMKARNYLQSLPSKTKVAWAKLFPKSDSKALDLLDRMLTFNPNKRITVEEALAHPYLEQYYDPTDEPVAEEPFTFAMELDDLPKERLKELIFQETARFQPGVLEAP
Chain of MAP kinase-interacting serine/threonine-protein kinase 2 (Homo sapiens) (Q9HBH9 whole entry, looked up): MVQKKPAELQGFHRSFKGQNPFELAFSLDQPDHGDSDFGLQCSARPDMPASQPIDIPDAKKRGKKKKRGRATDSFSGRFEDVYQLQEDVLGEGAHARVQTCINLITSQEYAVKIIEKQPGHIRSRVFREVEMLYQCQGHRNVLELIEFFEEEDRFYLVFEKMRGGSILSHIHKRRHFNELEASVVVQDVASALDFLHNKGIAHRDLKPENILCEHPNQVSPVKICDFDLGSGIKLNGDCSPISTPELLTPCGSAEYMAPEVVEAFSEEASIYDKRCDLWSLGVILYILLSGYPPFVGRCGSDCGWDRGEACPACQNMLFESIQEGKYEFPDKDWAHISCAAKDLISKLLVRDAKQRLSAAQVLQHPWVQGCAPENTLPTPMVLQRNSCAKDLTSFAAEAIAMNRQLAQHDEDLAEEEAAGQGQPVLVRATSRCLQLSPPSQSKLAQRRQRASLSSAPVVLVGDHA
Chain of Serine/threonine-protein kinase TBK1 (Homo sapiens) (Q9UHD2 whole entry): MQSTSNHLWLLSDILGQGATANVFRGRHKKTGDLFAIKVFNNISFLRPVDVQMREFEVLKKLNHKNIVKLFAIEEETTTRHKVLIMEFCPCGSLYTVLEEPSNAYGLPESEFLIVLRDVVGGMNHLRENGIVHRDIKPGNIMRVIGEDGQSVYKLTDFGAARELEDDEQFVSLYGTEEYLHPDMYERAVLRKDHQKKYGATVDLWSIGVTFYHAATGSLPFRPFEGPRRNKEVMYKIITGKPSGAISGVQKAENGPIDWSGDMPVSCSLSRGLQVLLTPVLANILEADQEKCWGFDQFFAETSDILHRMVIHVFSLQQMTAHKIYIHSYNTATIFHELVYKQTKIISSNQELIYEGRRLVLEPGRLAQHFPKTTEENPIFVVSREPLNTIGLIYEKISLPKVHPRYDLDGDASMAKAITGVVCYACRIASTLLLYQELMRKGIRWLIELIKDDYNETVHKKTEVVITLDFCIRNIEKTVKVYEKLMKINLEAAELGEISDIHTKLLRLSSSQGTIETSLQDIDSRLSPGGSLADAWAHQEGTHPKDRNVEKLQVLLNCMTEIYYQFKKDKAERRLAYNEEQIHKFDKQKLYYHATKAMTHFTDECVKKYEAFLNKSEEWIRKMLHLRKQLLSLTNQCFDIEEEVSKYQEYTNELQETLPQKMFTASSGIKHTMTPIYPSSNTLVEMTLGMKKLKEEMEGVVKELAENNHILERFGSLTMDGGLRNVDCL
Chain of MAP kinase-activated protein kinase 3 (Homo sapiens) (Q16644 whole entry, looked up): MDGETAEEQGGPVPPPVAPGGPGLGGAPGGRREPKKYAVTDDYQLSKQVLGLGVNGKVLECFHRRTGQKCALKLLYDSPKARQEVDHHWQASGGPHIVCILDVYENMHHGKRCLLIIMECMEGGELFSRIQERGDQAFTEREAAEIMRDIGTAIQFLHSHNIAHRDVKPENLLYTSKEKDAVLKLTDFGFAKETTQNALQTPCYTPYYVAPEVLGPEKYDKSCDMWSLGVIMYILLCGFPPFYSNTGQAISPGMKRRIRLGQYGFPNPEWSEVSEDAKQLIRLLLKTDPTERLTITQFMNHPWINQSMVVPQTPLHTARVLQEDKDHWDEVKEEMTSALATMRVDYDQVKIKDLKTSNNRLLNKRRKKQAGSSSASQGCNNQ
Chain of Dual specificity testis-specific protein kinase 1 (Homo sapiens) (Q15569 whole entry, looked up): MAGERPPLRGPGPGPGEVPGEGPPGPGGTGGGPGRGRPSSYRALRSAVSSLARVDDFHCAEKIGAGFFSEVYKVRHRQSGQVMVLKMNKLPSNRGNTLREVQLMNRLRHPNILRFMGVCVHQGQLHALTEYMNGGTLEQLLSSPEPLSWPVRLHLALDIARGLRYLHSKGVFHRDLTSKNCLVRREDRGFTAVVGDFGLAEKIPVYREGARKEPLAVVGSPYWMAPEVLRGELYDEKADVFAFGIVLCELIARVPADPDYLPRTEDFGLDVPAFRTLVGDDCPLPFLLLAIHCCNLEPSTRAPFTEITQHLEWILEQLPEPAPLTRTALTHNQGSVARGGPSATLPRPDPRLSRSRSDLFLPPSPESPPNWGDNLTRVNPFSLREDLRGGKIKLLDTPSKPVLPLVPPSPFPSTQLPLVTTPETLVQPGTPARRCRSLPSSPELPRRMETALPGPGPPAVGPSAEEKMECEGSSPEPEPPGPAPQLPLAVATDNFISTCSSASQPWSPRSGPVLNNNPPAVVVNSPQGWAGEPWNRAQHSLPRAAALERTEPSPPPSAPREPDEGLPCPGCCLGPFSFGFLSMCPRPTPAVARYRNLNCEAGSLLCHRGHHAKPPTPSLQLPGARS
Chain of Homeodomain-interacting protein kinase 2 (Homo sapiens) (Q9H2X6 whole entry, looked up): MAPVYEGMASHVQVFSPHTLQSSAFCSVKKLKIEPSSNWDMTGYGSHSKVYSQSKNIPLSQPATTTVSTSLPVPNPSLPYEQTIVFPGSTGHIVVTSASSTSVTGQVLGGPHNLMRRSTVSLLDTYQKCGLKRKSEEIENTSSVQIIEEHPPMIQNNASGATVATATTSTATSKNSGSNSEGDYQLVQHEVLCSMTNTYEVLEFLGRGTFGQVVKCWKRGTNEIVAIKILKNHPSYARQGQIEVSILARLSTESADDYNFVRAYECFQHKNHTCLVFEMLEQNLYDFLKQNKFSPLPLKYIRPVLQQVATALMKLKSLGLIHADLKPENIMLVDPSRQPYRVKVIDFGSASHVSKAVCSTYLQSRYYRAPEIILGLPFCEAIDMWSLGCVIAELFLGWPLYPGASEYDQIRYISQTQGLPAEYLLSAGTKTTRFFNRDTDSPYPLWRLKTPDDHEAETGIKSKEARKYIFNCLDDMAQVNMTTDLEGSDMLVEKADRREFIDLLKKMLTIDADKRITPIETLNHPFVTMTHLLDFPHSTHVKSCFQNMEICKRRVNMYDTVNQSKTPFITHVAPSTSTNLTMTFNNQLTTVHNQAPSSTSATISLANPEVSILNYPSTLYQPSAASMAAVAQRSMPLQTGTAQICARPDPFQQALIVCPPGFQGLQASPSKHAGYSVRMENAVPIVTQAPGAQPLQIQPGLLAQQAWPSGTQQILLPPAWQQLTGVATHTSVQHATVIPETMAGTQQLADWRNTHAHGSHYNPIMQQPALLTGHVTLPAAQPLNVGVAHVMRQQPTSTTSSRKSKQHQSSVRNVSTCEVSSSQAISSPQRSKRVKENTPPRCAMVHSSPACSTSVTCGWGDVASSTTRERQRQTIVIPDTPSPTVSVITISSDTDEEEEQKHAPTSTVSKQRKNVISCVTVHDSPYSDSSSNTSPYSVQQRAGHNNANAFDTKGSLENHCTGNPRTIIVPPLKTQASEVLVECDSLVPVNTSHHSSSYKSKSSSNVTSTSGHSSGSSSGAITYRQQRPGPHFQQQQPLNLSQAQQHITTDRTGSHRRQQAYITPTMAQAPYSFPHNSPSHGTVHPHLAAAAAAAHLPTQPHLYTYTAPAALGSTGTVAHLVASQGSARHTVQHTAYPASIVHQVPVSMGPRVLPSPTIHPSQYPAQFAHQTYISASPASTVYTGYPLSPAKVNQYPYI
Chain of Ribosomal protein S6 kinase beta-1 (Homo sapiens) (P23443 whole entry, looked up): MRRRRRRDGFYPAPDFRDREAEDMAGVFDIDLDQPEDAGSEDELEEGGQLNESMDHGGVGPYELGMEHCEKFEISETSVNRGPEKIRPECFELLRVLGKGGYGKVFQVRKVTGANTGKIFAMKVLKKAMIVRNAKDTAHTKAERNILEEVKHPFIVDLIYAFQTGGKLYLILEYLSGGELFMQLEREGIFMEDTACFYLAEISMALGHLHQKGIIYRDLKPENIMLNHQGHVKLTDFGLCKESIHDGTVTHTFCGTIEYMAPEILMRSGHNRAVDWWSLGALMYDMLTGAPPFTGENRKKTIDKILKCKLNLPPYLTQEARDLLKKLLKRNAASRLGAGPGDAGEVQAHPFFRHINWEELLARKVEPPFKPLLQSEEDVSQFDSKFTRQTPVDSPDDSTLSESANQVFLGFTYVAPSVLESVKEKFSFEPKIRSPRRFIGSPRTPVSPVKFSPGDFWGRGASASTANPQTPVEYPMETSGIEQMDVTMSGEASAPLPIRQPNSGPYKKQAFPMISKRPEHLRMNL

N#Cc1cnc(Nc2cc(NC[C@H]3CNCCO3)c(C(F)(F)F)cn2)cn1 [SRA-737]
Activity [1]: 61% | Activity [2]: 75% | Activity [3]: 52% | Activity [4]: 82% | Activity [5]: 75% | Activity [6]: 114% | Activity [7]: 41% | Activity [8]: 71% | Activity [9]: 56% | Activity [10]: 36% | Activity [11]: 92% | Activity [12]: 101% | Activity [13]: 54% | Activity [14]: 80% | Activity [15]: 85% | Activity [16]: 72% | Activity [17]: 93% | Activity [18]: 108% | Activity [19]: 81% | Activity [20]: Active | half-life [21]: 3.11 h | Activity [22]: Active | Activity [23]: inactive | inhibition [24]: Active | inhibition [25]: Active | IC50 [26]: 2440 nM

From ChEMBL document CHEMBL5653622 (Oncotarget, 2016)
